The source of these data is ChEMBL document CHEMBL3352584, “Novel DNA gyrase inhibiting spiropyrimidinetriones with a benzisoxazole scaffold: SAR and in vivo characterization” (J Med Chem, 2014).

In brackets after ≈: the same amount, converted by molar mass. Bounds are passed on as bounds.

Type in all cases: functional
Assay [1] relates to Staphylococcus aureus. In words: Antimicrobial activity against wild-type Staphylococcus aureus 516 by broth microdilution method. Put shortly: (§1)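 Broth microdilution following CLSI guidelines. Values under 12.5 μM are averages of three or more replicates.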
The subject of assay [2] is Streptococcus pneumoniae. In words: Antimicrobial activity against Streptococcus pneumoniae 2800 harboring GyrB K143I/T172A mutant by broth microdilution method. For orientation: In broth dilution the organism is exposed to a series of concentrations in liquid medium.
In assay [3] the test system is Staphylococcus aureus. In words: Antimicrobial activity against Staphylococcus aureus 2375 harboring GyrA S84L mutant, GyrB R144A mutant and ParC S80Y/E84G/V693M mutant and ParE N141S mutant by broth microdilution method.
The test system of assay [4] is Streptococcus pneumoniae. In words: Antimicrobial activity against wild-type Streptococcus pneumoniae 548 by broth microdilution method. The essentials: as §1
Assay [5] concerns Streptococcus pneumoniae. In words: Antimicrobial activity against Streptococcus pneumoniae 2485 harboring GyrA S81F mutant, GyrB D160E/T329A mutant and ParC S79F mutant by broth microdilution method.
Assay [6] has as its system Staphylococcus aureus. In words: Antimicrobial activity against Staphylococcus aureus 2792 harboring wild-type GyrA and GyrB R144A mutant by broth microdilution method.

For the compound `CO[C@@H]1[C@@H](OC(N)=O)[C@@H](O)[C@H](Oc2ccc3c(O)c(NC(=O)c4ccc(O)c(CC=C(C)C)c4)c(=O)oc3c2C)OC1(C)C` [NOVOBIOCIN], the MIC in the assay with Staphylococcus aureus [1] was 0.13 µg/mL (≈ 0.212 µM); against Streptococcus pneumoniae [2], over 16 µg/mL; in the assay on Staphylococcus aureus [3], 4.3 µg/mL (≈ 7.02 µM); in the assay with Streptococcus pneumoniae [4], 1 µg/mL (≈ 1.63 µM); in the assay on Streptococcus pneumoniae [5], 0.13 µg/mL (≈ 0.212 µM); with Staphylococcus aureus [6], 32 µg/mL (≈ 52.2 µM).
Consider `C[C@H]1COc2c(N3CCN(C)CC3)c(F)cc3c(=O)c(C(=O)O)cn1c23.C[C@H]1COc2c(N3CCN(C)CC3)c(F)cc3c(=O)c(C(=O)O)cn1c23.O` [LEVOFLOXACIN], for which the MIC against Staphylococcus aureus [1] is 0.13 µg/mL; against Staphylococcus aureus [3] it was over 16 µg/mL; against Staphylococcus aureus [6], 0.25 µg/mL.

The term MIC denotes the least concentration at which growth counts as inhibited. Low values mean greater potency, high ones weaker potency.
